Measured values: ChEMBL document CHEMBL1149170, “Khellinone derivatives as blockers of the voltage-gated potassium channel Kv1.3: synthesis and immunosuppressive activity” (J Med Chem, 2004)
Each block holds one compound with its values, some of them ahead of it.

Assays:
[1] = target: T1, Potassium voltage-gated channel subfamily A member 3 (Homo sapiens, UniProt P22001); assay: Dissociation constant for the blockade of voltage-gated potassium channel subunit Kv1.3 in human lymphocytes; no effect when tested at 1 uM; assay type: cell-based
Method in brief: (§1)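 Whole-cell patch clamp on cells stably expressing Kv1.3, holding potential −80 mV. Bath: Ringer (160 mM NaCl, 4.5 mM KCl, 2 mM CaCl2, 1 mM MgCl2, 10 mM HEPES, pH 7.4). Pipette: 134 mM KF, 2 mM MgCl2, 10 mM HEPES, 10 mM EGTA, pH 7.2. 500-ms pulses to 40 mV every 45 s. Single test concentration only.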

[2] = target: T1, Potassium voltage-gated channel subfamily A member 3; assay: Dissociation constant for the blockage of voltage-gated potassium channel subunit Kv1.3 in human lymphocytes; assay type: cell-based
[3] = Selectivity for Kv1.3 over Kv1.2 voltage-gated potassium channel subunit
Method in brief: (§2)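 Ringer bath, KF/EGTA pipette. Kv1.1, Kv1.2, Kv1.5, Kv1.7 and IKCa1 recorded in stably or transiently expressing cells. Kd from Hill fit to reduction in current area. Each compound 2–3 times at 3–5 concentrations.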

[4] = Selectivity for Kv1.3 over Kv1.1 voltage-gated potassium channel subunit; method in brief: as §2
Homo sapiens = species: Homo sapiens; assay: Inhibition of anti-CD3 dependent human T cell proliferation; assay type: functional
Method in brief: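 PBMCs from healthy volunteers, isolated on a density gradient, seeded at 2×10^5 cells/well in supplemented RPMI 1640. Compound preincubation 60 min, then anti-CD3 antibody 50 ng/mL for 48 h. [3H]thymidine added for the last 6 h; incorporation counted by scintillation. Normalized to maximal control incorporation. Triplicate.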

[5] = target: T1, Potassium voltage-gated channel subfamily A member 3; assay: Dissociation constant for blockade of voltage-gated potassium channel subunit Kv1.3 in human lymphocytes; no effect when tested at 10 uM; assay type: cell-based; method in brief: as §1
[6] = Selectivity for Kv1.3 voltage-gated K+ channel over IKCa1 [Ca2+] activated K+ channel; method in brief: as §2
[7] = Selectivity for Kv1.3 over Kv1.7 voltage-gated potassium channel subunit; method in brief: as §2
[8] = Selectivity for Kv1.3 over Kv1.5 voltage-gated potassium channel subunit; method in brief: as §2

T1 sequence (P22001 whole entry): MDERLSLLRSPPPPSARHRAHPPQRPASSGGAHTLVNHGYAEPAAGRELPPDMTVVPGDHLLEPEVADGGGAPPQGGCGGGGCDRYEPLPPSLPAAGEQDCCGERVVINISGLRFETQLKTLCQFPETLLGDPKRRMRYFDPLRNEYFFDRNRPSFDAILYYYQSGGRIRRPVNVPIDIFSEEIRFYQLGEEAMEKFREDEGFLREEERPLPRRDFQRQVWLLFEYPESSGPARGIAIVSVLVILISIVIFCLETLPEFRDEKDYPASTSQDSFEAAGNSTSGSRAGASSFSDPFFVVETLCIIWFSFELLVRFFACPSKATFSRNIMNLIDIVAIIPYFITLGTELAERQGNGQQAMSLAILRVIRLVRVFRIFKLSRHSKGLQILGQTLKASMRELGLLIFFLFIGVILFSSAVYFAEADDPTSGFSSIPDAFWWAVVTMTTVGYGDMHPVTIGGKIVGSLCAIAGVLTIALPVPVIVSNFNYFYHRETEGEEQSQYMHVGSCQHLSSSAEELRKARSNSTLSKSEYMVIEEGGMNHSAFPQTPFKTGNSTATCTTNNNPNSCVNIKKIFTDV

SMILES: COc1c(C(=O)/C=C/c2ccccc2)c(OCc2ccc(COc3c(C(=O)/C=C/c4ccccc4)c(OC)c4ccoc4c3OC)cc2)c(OC)c2occc12
Kd [1]: Not Active

SMILES: COc1c(C(C)O)c(OCc2ccc(COc3c(C(C)O)c(OC)c4occc4c3OC)cc2)c(OC)c2occc12 (stereo unspecified)
Kd [2]: 2 µM

SMILES: COc1c(C(C)=O)c(OCCCCCCOc2c(C(C)=O)c(OC)c3ccoc3c2OC)c(OC)c2occc12
Kd [3]: 0.25 µM
Kd [4]: 0.3 µM
EC50 (Homo sapiens): 0.8 µM
Kd [2]: 0.68 µM

SMILES: COc1c(C(=O)/C=C/c2cccc(/C=C/C(=O)c3c(O)c(OC)c4occc4c3OC)c2)c(O)c(OC)c2occc12
Kd [5]: Not Active

SMILES: COc1c(/C(C)=N/N=C(\C)c2c(O)c(OC)c3occc3c2OC)c(O)c(OC)c2occc12
Kd [2]: 70 µM

SMILES: COc1c(C(=O)/C=C/c2ccccc2)c(O)c(OC)c2occc12
Kd [3]: > 50 µM
Kd [4]: 1.2 µM
EC50 (Homo sapiens): 0.6 µM
Kd [6]: > 100 µM
Kd [7]: 10 µM
Kd [8]: 5.1 µM

SMILES: COc1c(C(C)=O)c(O)cc2occc12
Kd [2]: 100 µM

SMILES: COc1c(C(=O)/C=C/c2cccs2)c(O)c(OC)c2occc12
Kd [2]: 1 µM

SMILES: COCCOCCOCCOCCOC(=O)c1cc(COc2c(C(C)=O)c(OC)c3ccoc3c2OC)ccc1COc1c(C(C)=O)c(OC)c2ccoc2c1OC
Kd [5]: Not Active

SMILES: COc1c(C(C)=O)c(OCc2ccc(COc3cc4occc4c(OC)c3C(C)=O)cc2)cc2occc12
Kd [2]: 1 µM

SMILES: COc1cccc(/C=C/C(=O)c2c(O)c(OC)c3occc3c2OC)c1
Kd [3]: > 50 µM
Kd [4]: 2 µM
EC50 (Homo sapiens): 1 µM
Kd [6]: > 100 µM
Kd [2]: 0.8 µM
Kd [7]: > 50 µM
Kd [8]: 20 µM

SMILES: COc1c(C(C)=O)c(OCCCCCOc2c(C(C)=O)c(OC)c3ccoc3c2OC)c(OC)c2occc12
Kd [2]: 0.82 µM

SMILES: COc1c(C(C)=O)c(O)c(OC)c2occc12
Kd [2]: 50 µM

SMILES: COc1c(C(=O)/C=C/c2ccc(C)cc2)c(O)c(OC)c2occc12
Kd [2]: 0.7 µM

SMILES: C=C1C[C@@]2(O)[C@@H]3CC[C@@]4(C)[C@@H]5C=CC(=O)OC[C@]5(C(C)OC(C)=O)[C@@H](OC(C)=O)[C@@H](OC(C)=O)[C@@H]4[C@@]3(C)[C@H](OC(C)=O)[C@H](OC(C)=O)[C@@]2(C)C2(C(=O)OC)O[C@H]12 (stereo partly specified) [CORREOLIDE]
EC50 (Homo sapiens): 0.3 µM
Kd [2]: 0.1 µM

SMILES: Nc1ccncc1 [DALFAMPRIDINE]
Kd [3]: 590 µM
Kd [4]: 290 µM
Kd [6]: 29 µM
Kd [8]: 270 µM

Now from value to compound, other results behind:

Kd [2]: 17 µM
SMILES: COc1c(C(=O)/C=C/c2ccccc2)c(O)cc2occc12

Kd [2]: 0.56 µM
SMILES: COc1c(C(C)=O)c(OCc2cccc(COc3c(C(C)=O)c(OC)c4ccoc4c3OC)c2)c(OC)c2occc12

Kd [3]: > 50 µM
Kd [4]: 1.7 µM
Kd [6]: > 100 µM
Kd [7]: 50 µM
Kd [8]: 12 µM
SMILES: COc1c(C(=O)/C=C/c2cccc(O)c2)c(O)c(OC)c2occc12
EC50 (Homo sapiens): 1 µM

Kd [1]: Not Active
SMILES: COc1c(C(=O)/C=C/C=C/c2ccccc2)c(O)c(OC)c2occc12

Kd [2]: 4 µM
SMILES: COc1c(C(C)=O)c(OCCOCCOc2c(C(C)=O)c(OC)c3ccoc3c2OC)c(OC)c2occc12

Kd [2]: 3.1 µM
SMILES: COc1c(C(C)=O)c(OCc2ccc(COc3c(C(C)=O)c(OC)c4ccoc4c3OC)cc2)c(OC)c2occc12

Kd [5]: Not Active
SMILES: COc1c(C(C)=O)c(OCc2cc(COc3c(C(C)=O)c(OC)c4ccoc4c3OC)cc(COc3c(C(C)=O)c(OC)c4ccoc4c3OC)c2)c(OC)c2occc12

Kd [2]: 0.6 µM
SMILES: COc1c(C(=O)CCc2ccccc2)c(O)c(OC)c2occc12

Kd [2]: 5 µM
SMILES: COc1c(C(C)=O)c(OCc2ccc(COc3c(C(C)=O)c(OC)c4ccoc4c3OC)c(C(=O)O)c2)c(OC)c2occc12

Kd [2]: 10 µM
SMILES: COc1c(C(C)=O)c(OCc2ccccc2)c(OC)c2occc12

Kd [2]: 0.8 µM
SMILES: COc1c(C(=O)/C=C/c2cc(Br)cs2)c(O)c(OC)c2occc12

Kd [2]: 3 µM
SMILES: COc1c(C(C)=O)c(OCCCCCCCOc2c(C(C)=O)c(OC)c3ccoc3c2OC)c(OC)c2occc12
